Assay results taken from publication PMC2119941 (The Journal of Cell Biology, 1994).
No end group written: not given here.

Experiments:
alpha 5 beta 1 integrin [1] = molecular target: T1, alpha 5 beta 1 integrin (Homo sapiens, UniProt P05556+P08648); assay type: binding
alpha 5 beta 1 integrin [2] = molecular target: alpha 5 beta 1 integrin (UniProt G3HZ55+P08648); test: Cell attachment assay: B2/a27 cells on fibronectin; assay type: cell-based, human
alpha 5 beta 1 integrin [3] = molecular target: T1, alpha 5 beta 1 integrin; assay type: binding; conditions: control peptide; not shown
alpha 5 beta 1 integrin [4] = molecular target: T1, alpha 5 beta 1 integrin; assay type: binding; conditions: unrelated cyclic control peptide
alpha v beta 3 integrin = alpha v beta 3 integrin (Homo sapiens, UniProt P05106+P06756); assay type: binding
Chain of alpha v beta 3 integrin (P06756 891-1048): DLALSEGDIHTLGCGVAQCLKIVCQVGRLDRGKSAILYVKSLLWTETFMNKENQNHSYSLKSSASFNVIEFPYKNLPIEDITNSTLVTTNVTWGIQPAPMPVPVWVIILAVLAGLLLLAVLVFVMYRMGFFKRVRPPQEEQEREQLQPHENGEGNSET
Chain of alpha v beta 3 integrin (P05106 27-788): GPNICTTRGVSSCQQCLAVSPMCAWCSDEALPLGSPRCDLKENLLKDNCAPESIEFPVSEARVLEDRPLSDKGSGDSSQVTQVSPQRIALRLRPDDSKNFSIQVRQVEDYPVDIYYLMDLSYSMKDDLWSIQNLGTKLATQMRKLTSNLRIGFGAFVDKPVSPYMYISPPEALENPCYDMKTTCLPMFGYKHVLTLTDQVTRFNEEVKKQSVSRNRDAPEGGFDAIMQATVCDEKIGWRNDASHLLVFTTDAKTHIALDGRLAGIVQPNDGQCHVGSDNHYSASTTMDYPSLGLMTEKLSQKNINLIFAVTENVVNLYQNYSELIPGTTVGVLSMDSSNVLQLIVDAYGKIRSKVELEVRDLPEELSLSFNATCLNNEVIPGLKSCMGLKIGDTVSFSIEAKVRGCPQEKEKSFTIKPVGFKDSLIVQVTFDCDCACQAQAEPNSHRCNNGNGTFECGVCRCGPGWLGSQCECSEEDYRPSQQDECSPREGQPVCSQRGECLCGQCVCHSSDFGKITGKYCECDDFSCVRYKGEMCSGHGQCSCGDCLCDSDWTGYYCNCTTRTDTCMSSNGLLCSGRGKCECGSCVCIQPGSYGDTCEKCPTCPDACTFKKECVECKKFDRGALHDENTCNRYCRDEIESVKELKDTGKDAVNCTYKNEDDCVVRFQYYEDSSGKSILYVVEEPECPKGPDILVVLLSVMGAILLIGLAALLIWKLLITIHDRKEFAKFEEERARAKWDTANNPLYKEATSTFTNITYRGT
Chain of alpha v beta 3 integrin (P06756 31-889): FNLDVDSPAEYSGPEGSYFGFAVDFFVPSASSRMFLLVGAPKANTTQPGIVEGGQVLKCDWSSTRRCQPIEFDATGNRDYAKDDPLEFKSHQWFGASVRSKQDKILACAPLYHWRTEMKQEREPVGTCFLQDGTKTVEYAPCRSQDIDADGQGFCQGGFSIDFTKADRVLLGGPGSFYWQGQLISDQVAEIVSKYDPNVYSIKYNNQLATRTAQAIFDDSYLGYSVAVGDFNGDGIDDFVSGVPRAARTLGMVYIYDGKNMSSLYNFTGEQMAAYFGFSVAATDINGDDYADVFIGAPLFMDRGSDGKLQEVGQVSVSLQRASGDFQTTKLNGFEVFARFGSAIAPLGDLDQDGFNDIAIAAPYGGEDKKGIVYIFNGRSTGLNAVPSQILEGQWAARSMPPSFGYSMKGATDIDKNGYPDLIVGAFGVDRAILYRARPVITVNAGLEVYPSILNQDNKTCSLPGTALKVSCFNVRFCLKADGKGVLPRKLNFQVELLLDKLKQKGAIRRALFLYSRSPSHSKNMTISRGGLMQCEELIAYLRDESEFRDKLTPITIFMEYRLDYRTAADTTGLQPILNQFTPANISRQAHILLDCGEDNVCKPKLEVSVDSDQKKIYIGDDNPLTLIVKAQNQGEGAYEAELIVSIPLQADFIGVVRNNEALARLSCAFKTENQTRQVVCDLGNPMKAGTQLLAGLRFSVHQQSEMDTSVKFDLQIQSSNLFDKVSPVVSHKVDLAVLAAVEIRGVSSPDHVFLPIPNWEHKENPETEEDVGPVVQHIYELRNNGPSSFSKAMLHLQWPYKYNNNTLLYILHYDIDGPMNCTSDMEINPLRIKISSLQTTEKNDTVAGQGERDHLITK
Method in brief: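 Human placental αvβ3 (octyl glucoside extract with 1 mM MnCl2 and 1 mM CaCl2) coated in microtiter wells. Phage incubated 1 h at room temperature, then washed five times. Bound phage infected K91kan bacteria for 10 min at 37°C, then grown in Terrific broth with tetracycline and kanamycin (30 min at 37°C, then overnight at room temperature with shaking). Bacterial growth read as A600.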

[5] = molecular target: alpha IIb beta 3 integrin (Homo sapiens, UniProt P05106+P08514); test: Binding to wells coated with alpha IIb beta 3 integrin

T1 sequence (P08648 42-894 limits assumed): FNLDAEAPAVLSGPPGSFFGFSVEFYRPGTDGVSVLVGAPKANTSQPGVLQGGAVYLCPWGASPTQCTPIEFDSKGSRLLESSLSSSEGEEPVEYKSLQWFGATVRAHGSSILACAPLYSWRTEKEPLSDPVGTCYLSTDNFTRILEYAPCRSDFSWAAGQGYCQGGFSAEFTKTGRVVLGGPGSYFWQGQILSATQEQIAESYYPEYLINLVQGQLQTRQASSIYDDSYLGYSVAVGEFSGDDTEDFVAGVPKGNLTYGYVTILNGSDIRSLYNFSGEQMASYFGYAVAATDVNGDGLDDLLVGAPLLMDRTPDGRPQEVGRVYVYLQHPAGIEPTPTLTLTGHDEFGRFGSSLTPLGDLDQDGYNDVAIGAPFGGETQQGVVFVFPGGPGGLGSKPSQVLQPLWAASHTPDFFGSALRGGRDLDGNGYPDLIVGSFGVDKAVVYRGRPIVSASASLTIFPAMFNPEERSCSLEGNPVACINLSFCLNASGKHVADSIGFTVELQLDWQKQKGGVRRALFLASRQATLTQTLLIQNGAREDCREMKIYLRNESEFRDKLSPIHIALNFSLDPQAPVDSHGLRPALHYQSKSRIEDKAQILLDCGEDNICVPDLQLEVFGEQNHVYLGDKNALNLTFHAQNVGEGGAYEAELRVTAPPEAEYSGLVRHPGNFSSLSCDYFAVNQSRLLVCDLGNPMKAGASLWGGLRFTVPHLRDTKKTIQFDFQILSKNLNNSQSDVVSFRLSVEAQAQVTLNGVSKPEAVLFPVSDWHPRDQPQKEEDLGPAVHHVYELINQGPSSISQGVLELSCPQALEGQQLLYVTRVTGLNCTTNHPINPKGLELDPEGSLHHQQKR
T1 sequence (P08648 895-1049 limits assumed): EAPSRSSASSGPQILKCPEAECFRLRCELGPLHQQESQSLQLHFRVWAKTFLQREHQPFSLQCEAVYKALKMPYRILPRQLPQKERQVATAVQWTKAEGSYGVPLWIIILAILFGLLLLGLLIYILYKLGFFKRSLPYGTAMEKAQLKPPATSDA
T1 sequence (P05556 21-798): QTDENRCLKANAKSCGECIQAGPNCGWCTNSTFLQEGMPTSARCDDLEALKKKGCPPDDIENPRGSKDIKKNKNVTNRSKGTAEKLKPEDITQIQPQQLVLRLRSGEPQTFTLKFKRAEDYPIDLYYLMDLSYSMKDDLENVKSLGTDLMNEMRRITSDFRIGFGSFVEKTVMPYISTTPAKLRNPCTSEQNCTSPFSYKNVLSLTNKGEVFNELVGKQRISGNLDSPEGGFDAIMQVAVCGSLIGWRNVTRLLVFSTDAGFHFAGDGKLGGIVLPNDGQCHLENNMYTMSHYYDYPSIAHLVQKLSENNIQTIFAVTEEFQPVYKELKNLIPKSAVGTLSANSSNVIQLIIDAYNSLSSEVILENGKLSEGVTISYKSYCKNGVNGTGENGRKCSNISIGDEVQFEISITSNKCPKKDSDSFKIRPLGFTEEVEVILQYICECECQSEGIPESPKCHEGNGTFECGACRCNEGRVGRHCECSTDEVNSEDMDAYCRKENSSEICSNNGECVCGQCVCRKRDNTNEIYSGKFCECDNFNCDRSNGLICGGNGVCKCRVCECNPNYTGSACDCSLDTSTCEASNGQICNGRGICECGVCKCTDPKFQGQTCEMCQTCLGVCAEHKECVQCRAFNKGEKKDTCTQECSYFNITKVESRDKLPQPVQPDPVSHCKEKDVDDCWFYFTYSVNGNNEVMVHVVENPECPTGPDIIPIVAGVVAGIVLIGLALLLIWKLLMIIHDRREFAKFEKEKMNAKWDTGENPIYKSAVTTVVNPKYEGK
Chain of alpha 5 beta 1 integrin (UniProt G3HZ55+P08648) (P08648 42-894 limits assumed): as the sequence (P08648 42-894 limits assumed) above
Chain of alpha 5 beta 1 integrin (UniProt G3HZ55+P08648) (P08648 895-1049 limits assumed): as the sequence (P08648 895-1049 limits assumed) above
Chain of alpha 5 beta 1 integrin (UniProt G3HZ55+P08648) (G3HZ55 21-798): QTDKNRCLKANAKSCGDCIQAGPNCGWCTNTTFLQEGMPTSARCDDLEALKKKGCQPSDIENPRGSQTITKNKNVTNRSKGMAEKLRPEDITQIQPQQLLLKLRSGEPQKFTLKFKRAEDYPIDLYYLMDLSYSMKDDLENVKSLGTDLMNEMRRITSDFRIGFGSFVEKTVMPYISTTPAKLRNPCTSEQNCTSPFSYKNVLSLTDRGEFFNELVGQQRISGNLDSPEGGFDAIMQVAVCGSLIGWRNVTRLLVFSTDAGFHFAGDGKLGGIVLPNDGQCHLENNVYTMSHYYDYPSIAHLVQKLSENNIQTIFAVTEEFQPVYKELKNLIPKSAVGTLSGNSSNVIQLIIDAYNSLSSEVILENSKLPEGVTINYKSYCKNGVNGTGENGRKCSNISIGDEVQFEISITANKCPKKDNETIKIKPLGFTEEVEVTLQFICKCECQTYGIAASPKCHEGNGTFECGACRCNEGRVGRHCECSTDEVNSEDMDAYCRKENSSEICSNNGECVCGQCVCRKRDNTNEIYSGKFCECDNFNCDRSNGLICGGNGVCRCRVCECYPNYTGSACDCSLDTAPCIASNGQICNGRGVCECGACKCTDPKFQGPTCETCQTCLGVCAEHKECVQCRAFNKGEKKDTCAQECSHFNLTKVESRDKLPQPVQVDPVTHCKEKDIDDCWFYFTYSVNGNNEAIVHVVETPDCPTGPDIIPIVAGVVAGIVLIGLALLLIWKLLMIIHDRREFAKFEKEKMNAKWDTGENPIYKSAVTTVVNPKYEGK

Row | Substance | Binding of phage clone to microtiter wells coated with alpha 5 beta 1 (alpha 5 beta 1 integrin [1]) | also measured
1 | STSDVGG (disulfide (positions not given here)) | significantly over the background | –
2 | GRGESP [reference compound] | – | Effect on alpha 5 beta 1-mediated cell attachment to fibronectin (alpha 5 beta 1 integrin [2]; control peptide): no effect; Effect on binding of RRETAWA-containing phage to alpha 5 beta 1 (alpha 5 beta 1 integrin [3]): no effect
3 | GACRRETAWACGA [GACRRETAWACGA not cyclized] | – | Activity of peptide not cyclized by oxidation (alpha 5 beta 1 integrin [2]; relative to cyclic *CRRETAWAC*): reduced activity
4 | GA*CSPYFLRLC*GA (disulfide) | – | Effect on binding of 125I-labeled fibronectin to alpha 5 beta 1 (alpha 5 beta 1 integrin [4]): no significant effect
5 | VFSIAHE (disulfide (positions not given here)) | significantly over the background | –
6 | RRETAWA (disulfide (positions not given here)) [RRETAWA-phage] | avidly | Binding of phage clone to microtiter wells coated with alpha v beta 3 (alpha v beta 3 integrin): only weakly; Binding to the alpha IIb beta 3 integrin [5]: did not bind
7 | VRLNSLA (disulfide) | significantly over the background | –
8 | TLVPSRS (disulfide (positions not given here)) | significantly over the background | –
9 | RGAPRAW (disulfide (positions not given here)) | bound weakly | –
